Measurements pooled from the literature.
Compare with care: the assays were run in different laboratories.
Phosphatidylserine lipase ABHD16A: Phosphatidylserine lipase ABHD16A (Homo sapiens, UniProt O95870)

O=C(Nc1ccc(I)cc1)N1CCC(n2c(=O)[nH]c3c(Br)cccc32)CC1
IC50 (N-glycosylase/DNA lyase (OGG1, Homo sapiens, UniProt O15527); enzyme activity; inhibitor; fluorescence): 0.342 µM

CCCS(=O)(=O)Nc1ccc(F)c(C(=O)c2c[nH]c3ncc(Br)cc23)c1F
IC50 (Dual specificity mitogen-activated protein kinase kinase 4 (MAP2K4, Homo sapiens, UniProt P45985); enzyme activity; inhibitor; ADP detection): 1.4 µM

CC(=O)SCCNC(=O)CCNC(=O)[C@H](O)C(C)(C)COP(=O)(O)OP(=O)(O)OC[C@H]1O[C@@H](n2cnc3c(N)ncnc32)[C@H](O)[C@@H]1OP(=O)(O)O
IC50 (CAB1 (Saccharomyces cerevisiae, UniProt Q04430); enzyme activity; inhibitor): > 100 µM

c1c[nH]cn1
Kd (Nitric oxide synthase, inducible (Nos2, Mus musculus, UniProt P29477); binding): 56 µM

O=C(O)C1=CC(O)CC1 (stereo not drawn)
Ki (Calcium/calmodulin-dependent protein kinase type II subunit alpha (Rattus norvegicus, UniProt P11275); cell-free assay; radioligand; pH 6): 1.58 µM

Cn1cc(-c2cc(F)cc(N3CCn4c(cc5c4CCCC5)C3=O)c2CO)cc(Nc2ccc(N3CCN(C4COC4)CC3)cn2)c1=O
Ki (Tyrosine-protein kinase Lck (LCK, Homo sapiens, UniProt P06239); enzyme activity; inhibitor; FRET): 1.07 µM

CC(C)C[C@H](NC(=O)[C@H](Cc1ccccc1)NC(=O)[C@H](Cc1ccc(O)cc1)NC(=O)CNC(=O)[C@H](CCCCN)NC(=O)[C@H](CO)NC(=O)[C@H](CCC(N)=O)NC(=O)CNC(=O)[C@@H](NC(=O)[C@H](CO)NC(=O)[C@@H]1CCCN1C(=O)[C@H](CO)NC(=O)[C@H](CCC(N)=O)NC(=O)[C@H](Cc1ccc(O)cc1)NC(=O)[C@H](CCC(=O)O)NC(=O)[C@H](C)NC(=O)[C@H](CCCCN)NC(=O)[C@@H](N)Cc1ccccc1)C(C)C)C(=O)N[C@@H](Cc1ccccc1)C(=O)N[C@@H](CCCNC(=N)N)C(=O)N1CCC[C@H]1C(=O)N[C@@H](CCCNC(=N)N)C(=O)N[C@@H](CC(N)=O)C(N)=O
EC50 (Neuromedin-U receptor 1 (NMUR1, Homo sapiens, UniProt Q9HB89); inositol phosphate; agonist; TR-FRET): 0.00045 µM

CCCCCCCCCCCCCC1OC(=O)/C1=C\CCCCC(N)=O (stereo not drawn)
IC50 (Phosphatidylserine lipase ABHD16A; cell-free assay; inhibitor): 0.2 to 0.5 µM

C[C@H]1CCC[C@H](O)CCC/C=C/c2cc(O)cc(O)c2C(=O)O1
EC50 (Estrogen receptor beta (ESR2, Homo sapiens, UniProt Q92731); reporter gene; agonist; luciferase): 0.00044 µM

CC(C)[C@@H]1NC(=O)[C@@H]2CCCN2C(=O)[C@H](Cc2ccccc2)NC(=O)CSC[C@@H](C(=O)N[C@@H](Cc2ccc(O)cc2)C(N)=O)NC(=O)[C@H](Cc2c[nH]c3ccccc23)NC(=O)[C@H](CCCCN)NC(=O)[C@H](Cc2ccccc2)N(C)C(=O)[C@H](Cc2ccccc2)NC1=O
IC50 (Stimulator of interferon genes protein (STING1, Homo sapiens, UniProt Q86WV6, H232R); ligand displacement; TR-FRET): 0.18 µM

CCCCCCCCCCCCCC1OC(=O)/C1=C\CCCCCS(N)(=O)=O (stereo not drawn)
IC50 (Phosphatidylserine lipase ABHD16A; enzyme activity; inhibitor): 0.5 to 1 µM

Oc1ccc(/C=C/c2cc(O)cc(O)c2)cc1
Kd (Troponin C, slow skeletal and cardiac muscles (TNNC1, Human, UniProt P63316); binding; NMR): 240 µM
